Measurements from ChEMBL document CHEMBL1122164, “Hypolipidemic 4,5-dihydro-4-oxo-5,5-disubstituted-2-furancarboxylic acids” (1982).

How the values were obtained:
Rattus norvegicus [1] = test: Effect on serum Triglycerides was determined in normal rats at a dose of 1 (mmol/kg)/day; type: functional
How it was run: (§1)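 Normal rats, 8-10 per group, dosed daily for 7 consecutive days by gastric intubation with compound suspended in 2% Tween 80. Decapitated 3 h after last dose; serum triglycerides measured by semiautomated method. Result expressed as % change from vehicle control group mean; significance by two-tailed Student's t test.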

Rattus norvegicus [2] = test: Effect on serum Triglycerides was determined in normal rats at a dose of 0.2 (mmol/kg)/day; type: functional; how it was run: as §1
Rattus norvegicus [3] = test: Effect on serum Triglycerides was determined in normal rats at a dose of 0.02 (mmol/kg)/day; type: functional; how it was run: as §1
Rattus norvegicus [4] = test: Effect on serum Triglycerides was determined in normal rats at a dose of 0.1 (mmol/kg)/day; type: functional; how it was run: as §1
Rattus norvegicus [5] = test: Effect on serum Triglycerides was determined in normal rats at a dose of 0.03 (mmol/kg)/day; type: functional; how it was run: as §1
Rattus norvegicus [6] = test: Effect on serum Triglycerides was determined in normal rats at a dose of 0.01 (mmol/kg)/day; type: functional; how it was run: as §1
Rattus norvegicus [7] = test: Effect on serum Triglycerides was measured on treated rats at a dose of 0.5 (mmol/kg)/day; type: functional, organism-based
Rattus norvegicus [8] = test: Effect on serum Triglycerides was measured on treated rats at a dose of 0.05 (mmol/kg)/day; type: functional, organism-based
Rattus norvegicus [9] = test: Effect on serum Triglycerides was measured on control rats at a dose of 0.5 (mmol/kg)/day; type: functional, organism-based
Rattus norvegicus [10] = test: Effect on serum Triglycerides was measured on control rats at a dose of 0.05 (mmol/kg)/day; type: functional, organism-based
Rattus norvegicus [11] = test: Effect on serum Triglycerides levels was measured on treated rats at a dose of 0.05 (mmol/kg)/day; type: functional, organism-based
Rattus norvegicus [12] = test: Effect on serum Triglycerides levels was measured on control rats at a dose of 0.5 (mmol/kg)/day; type: functional, organism-based
Rattus norvegicus [13] = test: Effect on serum Triglycerides levels was measured on control rats at a dose of 0.05 (mmol/kg)/day; type: functional, organism-based
Rattus norvegicus [14] = test: Effect on serum Triglycerides levels was measured on treated rats at a dose of 0.5 (mmol/kg)/day; type: functional, organism-based
Rattus norvegicus [15] = test: Effect on liver weight was measured on control rats at a dose of 0.5 (mmol/kg)/day; type: functional
Rattus norvegicus [16] = test: Effect on liver weight was measured on control rats at a dose of 0.05 (mmol/kg)/day; type: functional
Rattus norvegicus [17] = test: Effect on liver weight was measured on treated rats at a dose of 0.05 (mmol/kg)/day; type: functional
Rattus norvegicus [18] = test: Effect on serum Triglycerides was determined in normal rats at a dose of 0.005 (mmol/kg)/day; type: functional; how it was run: as §1
Rattus norvegicus [19] = test: Effect on liver weight was measured on treated rats at a dose of 0.5 (mmol/kg)/day; type: functional

Structure (SMILES)	Change (Rattus norvegicus [1])	Change (Rattus norvegicus [2])	Change (Rattus norvegicus [3])	Change (Rattus norvegicus [4])	other results
O=C(O)C1=CC(=O)C2(CCCc3ccccc32)O1 (centres undefined)	-43%	–	–	–	–
CC(C)C1(c2ccccc2)OC(C(=O)O)=CC1=O (centres undefined)	-53%	-31%	-10%	-2%	–
CC1(c2ccccc2)OC(=O)C(=O)CC1=O (centres undefined)	–	-31%	-13%	-27%	–
CC1(C)OC(C(=O)O)=CC1=O	-36%	-36%	-36%	-43%	–
COC(=O)C1=CC(=O)C(C)(c2ccccc2)O1 (centres undefined)	-53%	-40%	-34%	-40%	–
CC1(c2ccccc2)OC(C(=O)O)=CC1=O (single isomer, unassigned; (-)) [ACIFRAN]	–	–	–	-31%	Change (Rattus norvegicus [5]): -23%; Change (Rattus norvegicus [6]): -11%
O=C(O)c1cccnc1	–	–	–	–	Serum TG (Rattus norvegicus [7]): 47 mg/dL; Serum TG (Rattus norvegicus [8]): 97 mg/dL; Serum TG (Rattus norvegicus [9]): 88 mg/dL; Serum TG (Rattus norvegicus [10]): 104 mg/dL
CC1(c2ccccc2)OC(C(=O)O)=CC1=O (stereo in doubt; 5b)	–	–	–	–	Serum TG (Rattus norvegicus [11]): 58 mg/dL; Serum TG (Rattus norvegicus [12]): 98 mg/dL; Serum TG (Rattus norvegicus [13]): 104 mg/dL; Serum TG (Rattus norvegicus [14]): 38 mg/dL
CC1(c2ccccc2)OC(C(=O)O)=CC1=O (stereo in doubt; (+)-5b) [ACIFRAN]	–	–	–	-38%	Change (Rattus norvegicus [5]): -29%; Change (Rattus norvegicus [6]): -39%
CC1(c2ccccc2)OC(C(=O)O)=CC1=O (stereo in doubt; 5b) [ACIFRAN]	-55%	-52%	-40%	-44%	Change (Rattus norvegicus [5]): -43%; Liver weight (Rattus norvegicus [15]): 10.2 g; Liver weight (Rattus norvegicus [16]): 8.5 g; Liver weight (Rattus norvegicus [17]): 8.7 g; Change (Rattus norvegicus [18]): -23%; Liver weight (Rattus norvegicus [19]): 10.2 g; Change (Rattus norvegicus [6]): -37%
CC1(c2ccc(Cl)cc2)OC(C(=O)O)=CC1=O (centres undefined)	–	-42%	-27%	–	–
CCOC(=O)C(C)(C)Oc1ccc(Cl)cc1 [CLOFIBRATE]	-55%	-36%	–	-9%	Serum TG (Rattus norvegicus [7]): 43 mg/dL; Serum TG (Rattus norvegicus [8]): 101 mg/dL; Liver weight (Rattus norvegicus [15]): 9 g; Liver weight (Rattus norvegicus [16]): 8.5 g; Serum TG (Rattus norvegicus [9]): 87 mg/dL; Liver weight (Rattus norvegicus [17]): 8.4 g; Liver weight (Rattus norvegicus [19]): 10.7 g; Serum TG (Rattus norvegicus [10]): 104 mg/dL
